The results in this text go back to ChEMBL document CHEMBL1148141, “New labdene iterpenes from Eupatorium glutinosum” (2002).

One test deals with CCRF S-180. Description: Cytotoxicity against mouse S180 cells by MTT assay. In kind it is functional, cell-based. For orientation: Tetrazolium assays rely on reduction of a dye to a coloured formazan, in cell work by metabolically active cells.
For test [1], the system named is Escherichia coli. Kind of test: Antibacterial activity against Escherichia coli IAM 1268 by two fold dilution method. The format is functional.
In test [2] the test system is Pseudomonas aeruginosa. Description: Antibacterial activity against Pseudomonas aeruginosa IAM 1275 by two fold dilution method. In kind it is functional.
The subject of test [3] is Bacillus cereus. Description: Antibacterial activity against Bacillus cereus IAM 1069 by two fold dilution method. In kind it is functional.
Test [4] has as its system Staphylococcus aureus. Description: Antibacterial activity against Staphylococcus aureus IAM 1011 by two fold dilution method. In kind it is functional.
Test [5] deals with Escherichia coli. Kind of test: Antibacterial activity against Escherichia coli IAM 1268 at 10 ug/disk after 18 hrs by agar overlay method. The format is functional, organism-based. In a few lines:
(§1)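 Agar overlay: bacteria grown in nutrient broth (50-100 µL) mixed into 3 mL melted 0.7% soft nutrient agar at 40 °C, poured over 20 mL 1.5% nutrient agar plates; 10 µL sample deposited on solidified agar; inhibition zone diameter read after 18 h at 37 °C. Methanol as solvent control.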

Test [6] concerns Bacillus cereus. Description: Antibacterial activity against Bacillus cereus IAM 1069 at 10 ug/disk after 18 hrs by agar overlay method. In kind it is functional, organism-based. In a few lines:
as §1

In test [7] the test system is Staphylococcus aureus. Kind of test: Antibacterial activity against Staphylococcus aureus IAM 1011 at 10 ug/disk after 18 hrs by agar overlay method. In kind it is functional, organism-based. In outline:
as §1

Test [8] concerns Pseudomonas aeruginosa. Kind of test: Antibacterial activity against Pseudomonas aeruginosa IAM 1275 at 10 ug/disk after 18 hrs by agar overlay method. In kind it is functional, organism-based. In outline: as §1

The structures appear in SMILES notation. ≈ marks a conversion by molar mass, not a printed value. Calls of active or inactive are those of the source. The calls are words filed in the database; no cut-off is given here.

The MIC is the least concentration at which growth counts as inhibited. Lower therefore signals a more susceptible organism. As to `CC(CCO)CC[C@@H]1C(C(=O)O)=CC[C@@H]2C(C)(C)[C@H](O[C@@H]3O[C@H](CO)[C@@H](O)[C@H](O)[C@H]3O)CC[C@@]12C` (some centres not stated), the result with CCRF S-180 was inactive. Further, the MIC with Escherichia coli [1] amounted to 128 µg/mL (≈ 256 µM); against Pseudomonas aeruginosa [2], 256 µg/mL (≈ 511 µM).
Regarding `CC(CCO)CC[C@@H]1C(C(=O)O)=CC[C@@H]2C(C)(C)[C@H](O)CC[C@@]12C` (some centres not stated), the outcome in the test with CCRF S-180 was inactive. In addition, the MIC amounted to 128 µg/mL (≈ 378 µM) in the test with Bacillus cereus [3], 256 µg/mL (≈ 756 µM) in the test with Staphylococcus aureus [4], 128 µg/mL (≈ 378 µM) with Escherichia coli [1] and 64 µg/mL (≈ 189 µM) against Pseudomonas aeruginosa [2]. Moreover, the outcome with Escherichia coli [5], in the test on Bacillus cereus [6], with Staphylococcus aureus [7] and with Pseudomonas aeruginosa [8] was Active.
